Results reported in ChEMBL document CHEMBL1133481, “Resistance-modifying agents. 8. Inhibition of O(6)-alkylguanine-DNA alkyltransferase by O(6)-alkenyl-, O(6)-cycloalkenyl-, and O(6)-(2-oxoalkyl)guanines and potentiation of temozolomide cytotoxicity in vitro by O(6)-(1-cyclopentenylmethyl)guanine” (J Med Chem, 2000).
Where a chain is given by its changes, count along the chain named. Several values for one entry are separate records, joined by “and”; a condition that tells them apart may be missing. Equal values may be shown once.

Tests used:
[1] = target: T1, Methylated-DNA--protein-cysteine methyltransferase (Homo sapiens, UniProt P16455); test: Inhibition of AGT activity to 50% of control rate in HT-29 cell extract; format: cell-free
T1 sequence (P16455 whole entry): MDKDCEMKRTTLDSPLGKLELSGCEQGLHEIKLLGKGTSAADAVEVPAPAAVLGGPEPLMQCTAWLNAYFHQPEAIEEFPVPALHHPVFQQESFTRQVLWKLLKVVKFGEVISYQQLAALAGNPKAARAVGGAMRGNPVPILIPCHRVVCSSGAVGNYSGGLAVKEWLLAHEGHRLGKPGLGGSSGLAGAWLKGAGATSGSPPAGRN

[2] = target: T2, Methylated-DNA--protein-cysteine methyltransferase (Homo sapiens) (UniProt P16455); test: Percent AGT inactivation in HT-29 cell extract at 1 mM; format: cell-based
T2 sequence (whole entry): T1 sequence (P16455 whole entry)

[3] = target: T1, Methylated-DNA--protein-cysteine methyltransferase; test: concentration required to reduce AGT activity to 50% of control rate in HT-29 cell extract.; format: cell-based
In short: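 HT29 cell extract AGT assay; IC50 is the inhibitor concentration reducing AGT activity to 50% of the control rate.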

HT-29 [4] = test: Cytotoxicity of compound in HT-29 cell line; format: functional, cell-based; settings: Homo sapiens
In short: (§1)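 Colony-forming assay: exponentially growing cells were preincubated 1 h with 10 µM AGT inactivator (0.1% DMSO), then given temozolomide 0–1000 µM final (1% DMSO) for 4 h at 37 °C. Cells were then plated: HT29 on plastic, Colo205 in 0.15% agarose, with inactivator kept at 10 µM. After about 2 weeks, colonies were stained (crystal violet for HT29, MTT for Colo205) and counted. Temozolomide IC50 is mean ± SD of 3 independent experiments.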

COLO 205 [5] = test: Level of AGT activity in COLO 205 cell line; format: functional, cell-based; settings: Homo sapiens
HT-29 [6] = test: Level of AGT activity in HT-29 cell line; format: functional, cell-based; settings: Homo sapiens
COLO 205 [7] = test: Cytotoxicity of compound in COLO 205 cell line; format: functional, cell-based; settings: Homo sapiens; in short: as §1
[8] = target: T2, Methylated-DNA--protein-cysteine methyltransferase (Homo sapiens); test: Percent of AGT inactivation in HT-29 cell extract at 1 mM concentration.
[9] = target: T1, Methylated-DNA--protein-cysteine methyltransferase; test: concentration required to reduce AGT activity to 50% of control rate in intact HT-29 human colorectal carcinoma cells; format: cell-based
In short: (§2)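 HT29 cells were grown 3 days in EMEM with 10% FCS, then exposed for 4 h to inactivator in serum-free EMEM (DMSO final 1% or 0.1%). Cells were trypsinized, washed and counted by trypan blue; pellets of 10⁷ cells were homogenized in Tris-HCl pH 8.3 buffer with EDTA, DTT and 200 mM NaCl. AGT activity was assayed in the extracts, and the concentration depleting whole-cell AGT activity by 50% was calculated.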

[10] = target: T1, Methylated-DNA--protein-cysteine methyltransferase; test: (§3) concentration required to reduce AGT activity to 50% of control rate in intact HT-29 human colorectal carcinoma cells.; format: cell-based; in short: as §2
[11] = tested on: T3, Methylated-DNA--protein-cysteine methyltransferase (Homo sapiens), P16455 [G160R]
T3 sequence (whole entry): T1 sequence (P16455 whole entry) with G160R

[12] = target: T2, Methylated-DNA--protein-cysteine methyltransferase (Homo sapiens); test: Compound was evaluated for inactivation of 156A mutant AGT
In short: (§4)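 Recombinant wild-type or mutant (P140K, Y158H, G160R, G156A) AGT, made in E. coli with an N-terminal His6 tag and purified by metal affinity, was preincubated with inhibitor for 30 min at 37 °C in 50 mM Tris-HCl pH 7.5, 0.1 mM EDTA, 5 mM DTT and hemocyanin. Residual activity was measured over a further 30 min with methylated DNA substrate. ED50 was read from a plot of % activity lost against inhibitor amount, with a maximum of […] inhibitor.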

[13] = tested on: T4, Methylated-DNA--protein-cysteine methyltransferase (Homo sapiens), P16455 [Y158H]; test: Compound was evaluated for inactivation of Y158H mutant AGT; in short: as §4
T4 sequence (whole entry): T1 sequence (P16455 whole entry) with Y158H

[14] = tested on: T5, Methylated-DNA--protein-cysteine methyltransferase (Homo sapiens), P16455 [P140K]
T5 sequence (whole entry): T1 sequence (P16455 whole entry) with P140K

[15] = target: T1, Methylated-DNA--protein-cysteine methyltransferase; test: as §3; format: cell-based; in short: as §2; remark: listed apart in the source
[16] = tested on: T3, Methylated-DNA--protein-cysteine methyltransferase (Homo sapiens), P16455 [G160R]; test: Compound was evaluated for inactivation of G160R mutant AGT; in short: as §4
[17] = target: T2, Methylated-DNA--protein-cysteine methyltransferase (Homo sapiens); test: Compound was evaluated for inactivation of Wild type AGT; in short: as §4
[18] = tested on: T5, Methylated-DNA--protein-cysteine methyltransferase (Homo sapiens), P16455 [P140K]; test: Compound was evaluated for inactivation of P140K mutant AGT; in short: as §4

Compound: C=C(CC)COc1nc(N)nc2[nH]cnc12
- IC50 [1]: 16 µM

Compound: Nc1nc(OCC(=O)c2ccccc2)c2[nH]cnc2n1
- Inactivation [2]: 0%
- IC50 [3]: > 1000 µM

Compound: CCCCCCOc1[nH]c(N)nc2ncnc1-2
- IC50 [1]: 554 µM

Compound: Cn1nnc2c(C(N)=O)ncn2c1=O [TEMOZOLOMIDE]
- IC50 (HT-29 [4]): 951 µM
- Level (COLO 205 [5]): 1160 fM/mg
- Level (HT-29 [6]): 908 fM/mg
- IC50 (COLO 205 [7]): 343 µM

Compound: CCCCCOc1nc(N)nc2[nH]cnc12
- IC50 [1]: 1010 µM

Compound: Nc1nc(OCC2CC=CCC2)c2[nH]cnc2n1 (stereo not drawn)
- Inactivation [8]: 32%
- IC50 [3]: > 1000 µM

Compound: CC(C)C(=O)COc1nc(N)nc2nc[nH]c12
- Inactivation [8]: 31%
- IC50 [3]: > 1000 µM

Compound: COc1nc(N)nc2nc[nH]c12 [METHYLGUANINE]
- IC50 [9]: 248 µM
- IC50 [1]: 428 µM

Compound: CCCCOc1nc(N)nc2[nH]cnc12
- IC50 [1]: 493 µM

Compound: CC(=O)COc1nc(N)nc2[nH]cnc12
- IC50 [10]: 95 µM and 119 µM
- IC50 [1]: 192 µM

Compound: CC/C=C/CCOc1nc(N)nc2[nH]cnc12
- Inactivation [2]: 88%

Compound: CCOC(C)(COc1nc(N)nc2[nH]cnc12)OCC
- IC50 [1]: > 1000 µM
- Inactivation [2]: 0%

Compound: C=C(C)[C@H]1CC=C(COc2nc(N)nc3[nH]cnc23)CC1
- IC50 [1]: 2.6 µM

Compound: COC(COc1nc(N)nc2nc[nH]c12)(OC)c1ccccc1
- IC50 [1]: > 1000 µM

Compound: CCOc1nc(N)nc2[nH]cnc12
- Inactivation [2]: 0%

Compound: C=C(COc1nc(N)nc2[nH]cnc12)C(C)C
- Inactivation [8]: 22%
- IC50 [3]: > 1000 µM

Compound: CC/C=C\CCOc1[nH]c(N)nc2ncnc1-2
- Inactivation [8]: 32%
- IC50 [3]: > 1000 µM

Compound: CCOc1nc(N)nc2nc[nH]c12
- IC50 [1]: > 1000 µM

Compound: CC(C)C1(COc2nc(N)nc3[nH]cnc23)OCCO1
- Inactivation [2]: 54%

Compound: Nc1nc(OCC2=CCCC2)c2[nH]cnc2n1
- IC50 [9]: 0.2 µM
- IC50 [1]: 0.39 µM

Compound: Nc1nc(OCc2ccccc2)c2nc[nH]c2n1
- ED50 [11]: 4.7 µM
- ED50 [12]: 60 µM
- ED50 [13]: 620 µM
- ED50 [14]: > 1500 µM

Compound: Nc1nc(OCC2=CCC2)c2[nH]cnc2n1
- IC50 [1]: 0.55 µM

Compound: Cn1nnc2c(C(N)=O)ncn2c1=O.Nc1nc(OCC2=CCCC2)c2[nH]cnc2n1
- IC50 (HT-29 [4]): 299 µM
- IC50 (COLO 205 [7]): 36 µM

Compound: COC(COc1[nH]c(N)nc2ncnc1-2)(OC)c1ccccc1
- Inactivation [2]: 0%

Compound: C=C(COc1nc(N)nc2nc[nH]c12)c1ccccc1
- IC50 [10]: 37.5 µM and 39.6 µM
- IC50 [1]: 77 µM

Compound: Nc1nc(OCC2CCCCC2)c2nc[nH]c2n1
- Inactivation [2]: 0%
- IC50 [3]: > 1000 µM

Compound: Cn1nnc2c(C(N)=O)ncn2c1=O.Nc1nc(OCc2ccccc2)c2[nH]cnc2n1
- IC50 (HT-29 [4]): 86 µM
- IC50 (COLO 205 [7]): 14 µM

Compound: C=CCOc1nc(N)nc2nc[nH]c12
- IC50 [10]: 2.7 µM
- IC50 [1]: 8.5 µM
- IC50 [15]: 5.1 µM

Compound: Nc1nc(OCC2=CCCC2)c2nc[nH]c2n1
- ED50 [12]: 113 µM
- ED50 [16]: 13 µM
- ED50 [17]: 0.3 µM
- ED50 [13]: 1500 µM
- ED50 [18]: > 1500 µM

Compound: Nc1nc(Oc2cccs2)c2[nH]cnc2n1
- IC50 [1]: 0.003 µM

Compound: CC1(C)OCC(COc2nc(N)nc3[nH]cnc23)O1 (stereo not drawn)
- IC50 [1]: > 1000 µM
- Inactivation [2]: 0%

Compound: Nc1nc(OCC2=CCCCC2)c2[nH]cnc2n1
- IC50 [1]: 1.6 µM

Compound: C=CCCCCOc1nc(N)nc2[nH]cnc12
- Inactivation [2]: 65%

Compound: C#CCOc1nc(N)nc2nc[nH]c12
- IC50 [10]: 11.5 µM and 11.9 µM
- IC50 [1]: 20 µM

Compound: CC(C)CCOc1nc(N)nc2[nH]cnc12
- Inactivation [8]: 24%

Compound: CCC(=O)COc1nc(N)nc2nc[nH]c12
- IC50 [10]: 94.5 µM and 93.2 µM
- IC50 [1]: 151 µM

Compound: CC(C)CCOc1nc(N)nc2nc[nH]c12
- IC50 [3]: > 1000 µM

Compound: C=C(C)COc1nc(N)nc2nc[nH]c12
- IC50 [10]: 13.5 µM and 9.9 µM
- IC50 [1]: 25 µM

Compound: Nc1nc(OCC2CCCC2)c2nc[nH]c2n1
- Inactivation [8]: 0%
- IC50 [3]: > 1000 µM

Compound: CCC(COc1nc(N)nc2[nH]cnc12)(OC)OC
- IC50 [1]: > 1000 µM
- Inactivation [2]: 0%

Compound: CCCOc1nc(N)nc2[nH]cnc12
- Inactivation [8]: 24%

Compound: Nc1nc(OCC2CCC2)c2[nH]cnc2n1
- Inactivation [8]: 34%
- IC50 [3]: > 1000 µM

Compound: CCCOc1nc(N)nc2nc[nH]c12
- IC50 [3]: > 1000 µM

Compound: Nc1nc(OCCc2ccccc2)c2nc[nH]c2n1
- IC50 [1]: 548 µM

Compound: CCCCCCCOc1nc(N)nc2[nH]cnc12
- IC50 [1]: > 100 µM
- Inactivation [2]: 10%
